From ChEMBL document CHEMBL4422684, “Identification of novel lysine demethylase 5-selective inhibitors by inhibitor-based fragment merging strategy” (Bioorg Med Chem, 2019)

Experiments:
[1] = biological target: Histone lysine demethylase PHF8 (Homo sapiens, UniProt Q9UPP1); assay: Inhibition of human N-terminal FLAG-tagged KDM7B (2 to 525 residues) expressed in baculovirus infected Sf9 insect cells using H3(1-21)K9(Me2)-GGK(Biotin)/2-OG as substrate measured after 1 hr by Alphalisa assay
In short: (§1)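 AlphaLISA demethylase assay in 50 mM HEPES pH 7.5, 0.1% BSA, 0.01% Tween 20 with DMSO. Enzyme and inhibitor combined, then peptide plus 2-OG (50 µM), Fe(II) (5 µM) and ascorbate (100 µM) in the added mix; 1 h at room temperature with shaking.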

[2] = biological target: T1, Lysine-specific demethylase 3A (Homo sapiens) (UniProt Q9Y4C1); assay: Inhibition of human N-terminal FLAG-tagged KDM3A (2 to 1321 residues) expressed in baculovirus infected Sf9 insect cells at 25 uM using H3(1-21)K9(Me1)-GGK(Biotin)/2-OG as substrate measured after 1 hr by Alphalisa assay relative to control; in short: as §1
T1 sequence (whole entry): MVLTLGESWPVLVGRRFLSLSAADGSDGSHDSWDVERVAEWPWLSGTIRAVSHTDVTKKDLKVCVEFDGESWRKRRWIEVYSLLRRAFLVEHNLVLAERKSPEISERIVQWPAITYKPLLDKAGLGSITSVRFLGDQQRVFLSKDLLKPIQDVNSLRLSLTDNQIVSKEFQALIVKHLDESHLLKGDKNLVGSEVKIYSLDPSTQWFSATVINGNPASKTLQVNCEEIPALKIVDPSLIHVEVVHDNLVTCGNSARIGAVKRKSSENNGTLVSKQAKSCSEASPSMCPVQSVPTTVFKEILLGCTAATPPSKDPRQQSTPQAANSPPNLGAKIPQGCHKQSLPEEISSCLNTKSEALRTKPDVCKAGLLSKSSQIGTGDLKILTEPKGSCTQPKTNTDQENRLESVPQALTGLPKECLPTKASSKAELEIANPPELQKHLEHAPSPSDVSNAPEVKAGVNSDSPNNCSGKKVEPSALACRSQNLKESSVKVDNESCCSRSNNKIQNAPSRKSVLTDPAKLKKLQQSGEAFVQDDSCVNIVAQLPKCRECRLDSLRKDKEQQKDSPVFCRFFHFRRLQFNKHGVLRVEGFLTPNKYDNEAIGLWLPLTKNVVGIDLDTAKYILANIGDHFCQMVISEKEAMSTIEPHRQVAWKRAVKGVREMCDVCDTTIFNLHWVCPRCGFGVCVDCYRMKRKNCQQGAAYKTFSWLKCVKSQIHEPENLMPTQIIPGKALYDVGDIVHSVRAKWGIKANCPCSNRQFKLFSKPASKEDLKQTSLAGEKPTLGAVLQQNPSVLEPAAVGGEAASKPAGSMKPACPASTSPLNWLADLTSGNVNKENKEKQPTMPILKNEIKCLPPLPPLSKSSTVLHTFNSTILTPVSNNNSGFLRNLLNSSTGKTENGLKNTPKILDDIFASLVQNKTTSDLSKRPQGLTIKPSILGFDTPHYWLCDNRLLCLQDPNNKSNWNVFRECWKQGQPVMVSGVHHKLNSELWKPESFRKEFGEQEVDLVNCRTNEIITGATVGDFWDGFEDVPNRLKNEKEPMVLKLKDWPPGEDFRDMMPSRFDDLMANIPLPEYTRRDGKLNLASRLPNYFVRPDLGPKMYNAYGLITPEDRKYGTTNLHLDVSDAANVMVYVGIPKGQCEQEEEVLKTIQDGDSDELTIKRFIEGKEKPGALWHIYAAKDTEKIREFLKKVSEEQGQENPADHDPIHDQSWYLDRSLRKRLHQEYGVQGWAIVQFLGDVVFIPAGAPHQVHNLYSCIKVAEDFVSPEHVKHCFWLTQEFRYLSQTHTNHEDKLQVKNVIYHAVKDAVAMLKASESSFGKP

[3] = biological target: Lysine-specific demethylase 5A (Homo sapiens, UniProt P29375); assay: Potency index, ratio of CPI-455 IC50 to test compound IC50 for human C-terminal FLAG-tagged KDM5A (1 to 1090 residues) expressed in baculovirus infected Sf9 insect cells
Lysine-specific demethylase 5A, sequence (P29375 whole entry, the tested form may be a part): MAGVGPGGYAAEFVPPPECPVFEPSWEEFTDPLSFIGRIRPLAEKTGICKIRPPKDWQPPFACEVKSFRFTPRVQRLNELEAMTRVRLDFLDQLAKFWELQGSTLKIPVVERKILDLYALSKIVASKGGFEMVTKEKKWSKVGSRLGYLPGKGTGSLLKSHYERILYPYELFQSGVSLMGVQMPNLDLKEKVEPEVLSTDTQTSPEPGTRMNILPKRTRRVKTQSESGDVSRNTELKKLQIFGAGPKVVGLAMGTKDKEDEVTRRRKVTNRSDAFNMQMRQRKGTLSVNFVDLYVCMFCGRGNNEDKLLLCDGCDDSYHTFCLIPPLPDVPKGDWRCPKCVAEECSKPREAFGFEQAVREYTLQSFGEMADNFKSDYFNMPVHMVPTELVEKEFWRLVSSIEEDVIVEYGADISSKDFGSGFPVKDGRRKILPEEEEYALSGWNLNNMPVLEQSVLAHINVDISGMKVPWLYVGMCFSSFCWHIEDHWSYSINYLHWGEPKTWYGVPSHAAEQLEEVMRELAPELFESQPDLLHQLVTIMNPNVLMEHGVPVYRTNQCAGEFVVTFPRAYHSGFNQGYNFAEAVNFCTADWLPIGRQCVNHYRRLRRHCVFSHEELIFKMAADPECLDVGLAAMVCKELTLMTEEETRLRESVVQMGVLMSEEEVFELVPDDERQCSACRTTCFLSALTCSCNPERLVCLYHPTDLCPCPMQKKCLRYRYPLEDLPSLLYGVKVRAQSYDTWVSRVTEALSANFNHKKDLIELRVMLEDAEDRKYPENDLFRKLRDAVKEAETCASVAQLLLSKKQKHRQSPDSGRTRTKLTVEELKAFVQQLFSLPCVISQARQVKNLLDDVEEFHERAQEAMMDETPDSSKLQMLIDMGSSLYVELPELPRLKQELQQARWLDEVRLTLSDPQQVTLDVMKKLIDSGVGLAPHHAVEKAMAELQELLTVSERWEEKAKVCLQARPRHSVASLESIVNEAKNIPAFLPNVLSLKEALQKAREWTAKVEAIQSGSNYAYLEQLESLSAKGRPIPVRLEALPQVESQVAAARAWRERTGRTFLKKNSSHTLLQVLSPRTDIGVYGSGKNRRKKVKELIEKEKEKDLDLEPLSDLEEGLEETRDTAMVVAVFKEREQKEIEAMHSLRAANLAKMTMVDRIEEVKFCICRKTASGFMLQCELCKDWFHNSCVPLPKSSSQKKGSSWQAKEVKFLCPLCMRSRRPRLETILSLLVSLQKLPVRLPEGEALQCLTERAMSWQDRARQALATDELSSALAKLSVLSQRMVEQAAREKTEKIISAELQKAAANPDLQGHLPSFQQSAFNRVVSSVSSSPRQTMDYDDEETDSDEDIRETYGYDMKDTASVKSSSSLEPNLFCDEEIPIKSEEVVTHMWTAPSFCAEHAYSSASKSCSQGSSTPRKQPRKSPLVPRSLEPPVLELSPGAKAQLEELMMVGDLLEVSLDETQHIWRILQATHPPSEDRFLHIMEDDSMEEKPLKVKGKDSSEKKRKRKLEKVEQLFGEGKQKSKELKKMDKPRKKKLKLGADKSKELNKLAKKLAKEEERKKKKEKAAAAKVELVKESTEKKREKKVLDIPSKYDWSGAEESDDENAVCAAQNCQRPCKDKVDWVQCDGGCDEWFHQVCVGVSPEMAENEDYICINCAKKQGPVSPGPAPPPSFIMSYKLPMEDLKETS

Histone lysine demethylase PHF8, sequence (Q9UPP1 whole entry, the tested form may be a part): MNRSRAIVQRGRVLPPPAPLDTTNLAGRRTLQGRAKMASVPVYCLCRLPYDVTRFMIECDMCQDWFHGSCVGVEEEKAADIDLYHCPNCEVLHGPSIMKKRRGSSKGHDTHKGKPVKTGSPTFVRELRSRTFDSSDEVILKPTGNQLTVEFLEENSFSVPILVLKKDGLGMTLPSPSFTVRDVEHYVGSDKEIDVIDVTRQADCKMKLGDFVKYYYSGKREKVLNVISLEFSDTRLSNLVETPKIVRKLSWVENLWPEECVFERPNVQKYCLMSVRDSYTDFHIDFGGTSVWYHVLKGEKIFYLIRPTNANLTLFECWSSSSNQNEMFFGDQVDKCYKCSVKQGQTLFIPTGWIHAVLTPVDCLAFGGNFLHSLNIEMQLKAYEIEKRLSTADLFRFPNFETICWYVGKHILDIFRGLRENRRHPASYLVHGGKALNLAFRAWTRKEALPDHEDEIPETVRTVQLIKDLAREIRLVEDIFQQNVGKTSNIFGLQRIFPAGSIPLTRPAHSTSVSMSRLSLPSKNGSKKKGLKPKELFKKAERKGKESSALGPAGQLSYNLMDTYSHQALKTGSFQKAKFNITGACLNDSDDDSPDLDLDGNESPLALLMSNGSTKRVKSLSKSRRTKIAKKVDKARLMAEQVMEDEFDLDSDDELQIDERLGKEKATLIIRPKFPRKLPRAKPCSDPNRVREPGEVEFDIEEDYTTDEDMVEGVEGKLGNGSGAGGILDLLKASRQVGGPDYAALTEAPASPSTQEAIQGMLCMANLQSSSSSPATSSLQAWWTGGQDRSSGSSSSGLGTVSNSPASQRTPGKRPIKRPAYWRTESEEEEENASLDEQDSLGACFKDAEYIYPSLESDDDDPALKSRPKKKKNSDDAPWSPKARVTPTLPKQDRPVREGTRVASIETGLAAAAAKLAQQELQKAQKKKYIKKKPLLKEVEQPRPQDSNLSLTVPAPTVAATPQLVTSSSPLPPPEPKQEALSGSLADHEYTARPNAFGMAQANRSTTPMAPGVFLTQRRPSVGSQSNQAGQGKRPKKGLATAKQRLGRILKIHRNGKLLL

- IC50 [1]: > 50 µM
- inhibition [2]: 13%
- Ratio IC50 [3]: 22
Structure (SMILES): CCCCCCN(C)Cc1ccc(-c2[nH]c3c(C#N)cnn3c(=O)c2C(C)C)cc1
